# Measured values of several laboratories.
# Each line is one published result; the experiments were not run side by side.
# Organism: Staphylococcus epidermidis
# Read-out: microbial growth
SMILES,assay,test system,conditions,MIC
O=C(O)CN1C(=O)/C(=C/c2c3ccccc3c(-c3ccc(N(c4ccccc4)c4ccccc4)cc3)c3ccccc23)NC1=S,broth dilution,ATCC12228,,> 1000 µg/mL
NCCCC[C@H](N)C(=O)Nc1ccc(-n2nc(C(F)(F)F)cc2-c2ccc3c(ccc4ccccc43)c2)cc1,broth dilution,ATCC35984,24 h,4 µg/mL
O=C(Nc1ncc([N+](=O)[O-])s1)C1CCCCC1,broth dilution,,,31.3 µM
NCCCC[C@H](N)C(=O)Nc1ccc(-n2nc(C(F)(F)F)cc2-c2ccc3c(c2)Nc2ccccc2S3)cc1,broth dilution,ATCC35984,24 h,4 µg/mL
CC[C@H]1OC(=O)[C@H](C)[C@@H](O[C@H]2C[C@@](C)(OC)[C@@H](O)[C@H](C)O2)[C@H](C)[C@@H](O[C@@H]2O[C@H](C)C[C@H](N(C)C)[C@H]2O)[C@](C)(O)C[C@@H](C)C(=O)[C@H](C)[C@@H](O)[C@]1(C)O,broth dilution,12228,,0.78 µM
CC(C)Oc1c(NC(=O)c2ccc(NC(=O)[C@H](CC(N)=O)NC(=O)c3ccc(NC(=O)c4ccc(C#N)s4)cc3)cc2)ccc(C(=O)Nc2ccc(C(=O)O)cc2)c1O,,DSM28765,,0.5 µg/mL
CN[C@H](CC(C)C)C(=O)N[C@H]1C(=O)N[C@@H](CC(N)=O)C(=O)N[C@H]2C(=O)N[C@H]3C(=O)N[C@H](C(=O)N[C@H](C(=O)O)c4cc(O)cc(O)c4-c4cc3ccc4O)[C@H](O)c3ccc(c(Cl)c3)Oc3cc2cc(c3O[C@@H]2O[C@H](CO)[C@@H](O)[C@H](O)[C@H]2O[C@H]2C[C@](C)(N)[C@H](O)[C@H](C)O2)Oc2ccc(cc2Cl)[C@H]1O,broth dilution,ATCC12228,,0.98 µg/mL
CC(C)Oc1c(NC(=O)c2ccc(NC(=O)c3ccc(NC(=O)[C@H](CC(N)=O)NC(=O)c4ccc(NC(=O)c5ccc(C#N)s5)cc4)cc3)c(OC(C)C)c2O)ccc(C(=O)O)c1O,,DSM28765,,≤ 0.03 µg/mL
O=C(O)CN1C(=O)/C(=C/c2c3ccccc3c(-c3ccc(N(c4ccccc4)c4ccccc4)cc3)c3ccccc23)SC1=S,broth dilution,ATCC12228,,> 1000 µg/mL
CC(C)Oc1c(-n2cc(-c3ccc(NC(=O)C(CC(N)=O)NC(=O)c4ccc(NC(=O)c5ccc(C#N)cc5)cc4)cc3)nn2)ccc(C(=O)Nc2ccc(C(=O)O)cc2)c1O (centres unmarked),,DSM28765,,0.125 µg/mL
NC[C@H]1O[C@H](O[C@H]2[C@H](O)[C@@H](O[C@H]3O[C@H](CO)[C@@H](O)[C@H](N)[C@H]3O)[C@H](N)C[C@@H]2N)[C@H](N)C[C@@H]1O,broth dilution,12228,,0.78 µM
